# Data published in ChEMBL document CHEMBL2331343 (Bioorg Med Chem, 2013).
# How the values were obtained:
# D(2) dopamine receptor = D(2) dopamine receptor (Homo sapiens, UniProt P14416); details: HEK293, at 10 µM
# [1] = target: T1, 5-hydroxytryptamine receptor 1A (Homo sapiens) (UniProt P08908); assay: Inhibition of [3H]8-OH-DPAT binding to 5-HT1A receptor (unknown origin) expressed in HEK293 cells at 10 uM by liquid scintillation counter relative to control; format: cell-based
# T1 sequence (whole entry): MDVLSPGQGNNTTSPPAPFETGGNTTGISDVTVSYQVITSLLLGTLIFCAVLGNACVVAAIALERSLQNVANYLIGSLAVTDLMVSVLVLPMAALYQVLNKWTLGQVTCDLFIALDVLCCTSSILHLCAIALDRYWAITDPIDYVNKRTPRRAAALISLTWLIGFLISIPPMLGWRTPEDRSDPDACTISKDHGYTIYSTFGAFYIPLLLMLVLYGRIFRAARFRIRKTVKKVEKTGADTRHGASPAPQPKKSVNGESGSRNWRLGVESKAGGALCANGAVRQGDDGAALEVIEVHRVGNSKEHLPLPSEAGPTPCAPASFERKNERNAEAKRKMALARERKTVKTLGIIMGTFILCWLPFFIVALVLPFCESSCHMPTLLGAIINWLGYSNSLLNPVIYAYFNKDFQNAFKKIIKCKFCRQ
# Outline: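 Membranes of HEK293T stably transfected with 5-HT1A, […], incubated in duplicate 50 min at 30 °C with [3H]8-OH-DPAT in 50 mM Tris, 4 mM MgCl2, pH 7.4. Nonspecific binding with 10 μM WAY100635. Filtration on GF/B, cold Tris/EDTA wash, scintillation counting.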
# D(1A) dopamine receptor [2] = target: T2, D(1A) dopamine receptor (Homo sapiens, UniProt P21728); assay: Inhibition of [3H]SCH23390 binding to dopamine D1 receptor (unknown origin) expressed in human HEK293 cells at 10 uM by liquid scintillation counter relative to control; format: cell-based
# Outline: (§1)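 Stably transfected HEK293T D1 membranes, […], duplicate incubation 50 min at 30 °C with [3H]SCH23390 in 50 mM Tris, 4 mM MgCl2, pH 7.4. Nonspecific binding with 10 μM SCH23390. GF/B filtration, scintillation counting.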
# [3] = target: 5-hydroxytryptamine receptor 2A (Homo sapiens, UniProt P28223); assay: Inhibition of [3H]Ketanserin binding to 5-HT2A receptor (unknown origin) expressed in HEK293 cells at 10 uM by liquid scintillation counter relative to control; format: cell-based
# Outline: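 Membranes of HEK293T stably transfected with 5-HT2A, […], incubated in duplicate 15 min at 37 °C with [3H]ketanserin in 50 mM Tris, 4 mM MgCl2, pH 7.4. […] GF/B filtration, cold wash, scintillation counting.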
# [4] = target: T3, 5-hydroxytryptamine receptor 1A (Homo sapiens, UniProt P08908); assay: Displacement of [3H]8-OH-DPAT from 5-HT1A receptor (unknown origin) expressed in HEK293 cells by liquid scintillation counter; format: cell-based
# T3 sequence (P08908 whole entry): T1 sequence (whole entry)
# D(1A) dopamine receptor [5] = target: T2, D(1A) dopamine receptor; assay: Displacement of [3H]SCH23390 from dopamine D1 receptor (unknown origin) expressed in human HEK293 cells by liquid scintillation counter; format: cell-based
# Outline: as §1
# Sequence of 5-hydroxytryptamine receptor 2A (P28223 whole entry): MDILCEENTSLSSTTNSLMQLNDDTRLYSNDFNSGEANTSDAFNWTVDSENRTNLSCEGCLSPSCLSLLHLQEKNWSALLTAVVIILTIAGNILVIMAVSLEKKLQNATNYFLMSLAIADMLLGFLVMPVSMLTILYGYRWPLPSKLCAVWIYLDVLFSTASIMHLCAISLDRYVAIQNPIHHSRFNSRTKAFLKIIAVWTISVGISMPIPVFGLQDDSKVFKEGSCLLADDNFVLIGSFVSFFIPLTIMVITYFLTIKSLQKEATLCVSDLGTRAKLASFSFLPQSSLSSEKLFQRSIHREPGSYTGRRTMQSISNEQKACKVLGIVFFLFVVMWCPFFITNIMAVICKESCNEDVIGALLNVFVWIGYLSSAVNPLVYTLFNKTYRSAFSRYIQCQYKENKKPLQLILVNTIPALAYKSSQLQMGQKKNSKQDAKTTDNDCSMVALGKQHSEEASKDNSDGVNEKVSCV
# T2 sequence (P21728 whole entry): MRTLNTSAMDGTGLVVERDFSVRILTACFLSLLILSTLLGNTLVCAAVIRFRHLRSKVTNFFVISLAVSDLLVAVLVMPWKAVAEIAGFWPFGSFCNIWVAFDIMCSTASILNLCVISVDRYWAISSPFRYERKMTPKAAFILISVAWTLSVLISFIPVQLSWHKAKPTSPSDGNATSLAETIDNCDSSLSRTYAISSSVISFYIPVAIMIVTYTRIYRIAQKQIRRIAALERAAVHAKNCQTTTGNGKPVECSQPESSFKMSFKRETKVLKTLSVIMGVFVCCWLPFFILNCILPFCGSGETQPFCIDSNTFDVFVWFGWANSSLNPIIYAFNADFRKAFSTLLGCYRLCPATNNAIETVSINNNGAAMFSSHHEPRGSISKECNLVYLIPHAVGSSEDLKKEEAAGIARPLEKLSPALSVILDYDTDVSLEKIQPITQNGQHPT
# Sequence of D(2) dopamine receptor (P14416 whole entry): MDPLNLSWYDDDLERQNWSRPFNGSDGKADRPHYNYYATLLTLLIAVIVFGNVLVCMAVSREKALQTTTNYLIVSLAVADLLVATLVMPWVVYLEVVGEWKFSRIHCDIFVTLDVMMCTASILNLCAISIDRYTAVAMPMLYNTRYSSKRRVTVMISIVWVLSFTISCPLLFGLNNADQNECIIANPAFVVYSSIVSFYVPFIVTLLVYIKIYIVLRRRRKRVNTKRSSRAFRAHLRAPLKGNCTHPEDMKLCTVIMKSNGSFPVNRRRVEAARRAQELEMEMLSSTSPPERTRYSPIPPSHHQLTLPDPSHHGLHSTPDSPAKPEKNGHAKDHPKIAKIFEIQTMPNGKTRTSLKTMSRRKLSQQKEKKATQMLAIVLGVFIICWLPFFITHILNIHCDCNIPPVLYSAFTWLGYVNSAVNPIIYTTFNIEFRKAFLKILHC
Compound,inhibition (D(2) dopamine receptor) [%],inhibition [1] [%],inhibition (D(1A) dopamine receptor [2]) [%],inhibition [3] [%],Ki [4] [nM],Ki (D(1A) dopamine receptor [5]) [nM]
COc1cc2c(cc1O)CCN1Cc3c(ccc(OC)c3O)C[C@H]21,8.16,31.5,49.4,36,,
COc1cc2c(cc1OC)[C@H]1Cc3ccc(O)c(OC)c3CN1CC2,3.4,65.5,54.4,27.9,,
COc1cc2c(cc1O)[C@@H]1Cc3c(CO)c(OC)cc(OC)c3CN1CC2,94.8,,104,,> 5000,
COc1cc2c(cc1O)[C@@H]1Cc3cc(C)cc(C)c3CN1CC2,90.1,,99,,,
COc1ccc2c(c1OC)CN1CCc3cc4c(cc3[C@H]1C2)OCO4,26.6,34.5,75.5,18.3,,> 5000
COc1cc2c(cc1OC)[C@H]1Cc3ccc(OC)c(O)c3CN1CC2,1.5,6.2,35.9,19.3,,
COc1cc2c(cc1O)[C@@H]1Cc3cc4c(cc3CN1CC2)OCO4,100,61,99.6,49.9,,4.2
COc1cc2c(cc1OC)[C@@H]1Cc3ccc(OC)c(O)c3CN1CC2 [TETRAHYDROPALMATRUBINE],22.7,30.5,87.7,20,,443
O=C(CCCN1CCC2(CC1)C(=O)NCN2c1ccccc1)c1ccc(F)cc1,100,,,100,,
COc1ccc2c(c1)C[C@H]1c3cc(O)c(OC)cc3CCN1C2,90,,97.5,,,
COc1ccc2c(c1O)CN1CCc3cc4c(cc3[C@H]1C2)OCO4,20.4,25.5,78.9,10.9,,> 5000
NCCc1c[nH]c2ccc(O)cc12,,100,,,,
COc1cc2c(cc1O)[C@H]1Cc3ccc(OC)c(OC)c3CN1CC2,,64.2,99.5,40.6,,[…]
COc1cc2c(c(OC)c1)CN1CCc3cc(OC)c(O)cc3[C@@H]1C2,,,99.8,,,
CN1CCc2cc(Cl)c(O)cc2C(c2ccccc2)C1 (stereo not given),,,100,,,
COc1cc2c(cc1O)[C@@H]1Cc3ccc(OC)c(OC)c3CN1CC2,,71.1,99.2,40.5,,[…]
COc1cc2c(cc1O)[C@H]1Cc3ccc(OC)c(O)c3CN1CC2,31.8,2,84.5,26.3,,529
COc1cc2c(cc1O)[C@H]1Cc3ccc(O)c(OC)c3CN1CC2,53.7,53.6,94.4,16.4,,135
COc1cc2c(cc1O)CCN1Cc3c(ccc(O)c3OC)C[C@H]21,27.7,13.2,67.1,13.9,,
COc1cc2c(cc1O)CCN1Cc3c(ccc(OC)c3OC)C[C@@H]21,63.2,50.5,84.1,38,,310
COc1c(O)ccc2c1CN1CCc3cc4c(cc3[C@H]1C2)OCO4,40.5,63.6,95.8,25.3,,565
COc1cc2c(cc1OC)[C@H]1Cc3ccc(OC)c(OC)c3CN1CC2,20.5,30.4,39.8,29.7,,
COc1cc2c(cc1O)CCN1Cc3c(ccc(OC)c3OC)C[C@H]21,71.5,55.4,88.8,40.4,,1190
